The conditions of series [1]: cited from earlier work.
The target of another series is human mGluR4 (Homo sapiens, UniProt Q14833). Type of series: cell-based.
The next series deals with rat mGluR1 (Rattus norvegicus, UniProt P23385). The series can be described thus: calcium fluorescence counterscreen in rat mGluR1/BHK cells. In kind it is cell-based. The essentials: (§1)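 Calcium mobilization in rat receptor lines: mGluR1/BHK plated at 20,000 cells/well, mGluR5/HEK at 15,000 cells/well, in DMEM with 10% dialyzed FBS and 20 mM HEPES. […] Test compound run as a 10-point curve from 30 µM final, 1:3 dilutions. Maximum fluorescence of the EC20 and EC80 peaks is expressed versus control.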

The next series concerns rat mGluR5. The experiment in a line: calcium fluorescence counterscreen in rat mGluR5/HEK cells. Type of series: cell-based. The essentials:
as §1
(In general: Counterscreens check selectivity or assay interference.)

Series [2] in a line: stability in fortified liver microsome preparations. In kind it is in vitro ADME. As to conditions: after 90 minutes, fortified liver microsomes. Background: Liver microsomes are a subcellular fraction often used to study metabolism.

The values that follow come from paper PMC3182458 (Bioorganic & medicinal chemistry letters, 2008).

Several values for one entry are separate records, joined by “and”; a condition that tells them apart may be missing. Identical values can stand only once. Entries after “also recorded” stand apart in the source; their conditions may differ.

As a reminder, the EC50 is the concentration giving half of the maximal effect. Read a low EC50 as an effect from little substance.

human mGluR4, sequence (Q14833 33-912): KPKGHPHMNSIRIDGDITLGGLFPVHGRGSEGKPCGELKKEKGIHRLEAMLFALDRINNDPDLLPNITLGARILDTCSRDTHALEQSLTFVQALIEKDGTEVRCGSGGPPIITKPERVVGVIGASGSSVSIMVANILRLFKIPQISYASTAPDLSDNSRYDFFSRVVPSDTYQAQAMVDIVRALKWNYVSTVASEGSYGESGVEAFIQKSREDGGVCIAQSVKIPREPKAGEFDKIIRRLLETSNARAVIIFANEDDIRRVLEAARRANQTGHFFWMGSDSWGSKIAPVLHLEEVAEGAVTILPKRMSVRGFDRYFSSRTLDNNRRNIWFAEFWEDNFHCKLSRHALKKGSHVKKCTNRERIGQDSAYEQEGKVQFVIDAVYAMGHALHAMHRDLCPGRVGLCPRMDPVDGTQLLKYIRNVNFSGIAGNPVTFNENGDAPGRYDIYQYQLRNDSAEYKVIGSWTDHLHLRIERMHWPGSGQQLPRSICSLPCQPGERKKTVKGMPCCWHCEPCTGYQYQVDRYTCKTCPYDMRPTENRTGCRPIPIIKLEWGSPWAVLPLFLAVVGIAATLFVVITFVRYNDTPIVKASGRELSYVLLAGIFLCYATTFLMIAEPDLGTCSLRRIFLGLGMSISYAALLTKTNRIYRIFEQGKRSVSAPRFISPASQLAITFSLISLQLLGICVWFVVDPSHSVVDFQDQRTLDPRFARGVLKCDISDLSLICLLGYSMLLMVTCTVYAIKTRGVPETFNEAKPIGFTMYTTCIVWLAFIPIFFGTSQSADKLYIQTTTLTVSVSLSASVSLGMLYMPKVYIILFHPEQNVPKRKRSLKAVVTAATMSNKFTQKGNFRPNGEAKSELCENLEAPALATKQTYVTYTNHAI
rat mGluR1, sequence (P23385 19-1199): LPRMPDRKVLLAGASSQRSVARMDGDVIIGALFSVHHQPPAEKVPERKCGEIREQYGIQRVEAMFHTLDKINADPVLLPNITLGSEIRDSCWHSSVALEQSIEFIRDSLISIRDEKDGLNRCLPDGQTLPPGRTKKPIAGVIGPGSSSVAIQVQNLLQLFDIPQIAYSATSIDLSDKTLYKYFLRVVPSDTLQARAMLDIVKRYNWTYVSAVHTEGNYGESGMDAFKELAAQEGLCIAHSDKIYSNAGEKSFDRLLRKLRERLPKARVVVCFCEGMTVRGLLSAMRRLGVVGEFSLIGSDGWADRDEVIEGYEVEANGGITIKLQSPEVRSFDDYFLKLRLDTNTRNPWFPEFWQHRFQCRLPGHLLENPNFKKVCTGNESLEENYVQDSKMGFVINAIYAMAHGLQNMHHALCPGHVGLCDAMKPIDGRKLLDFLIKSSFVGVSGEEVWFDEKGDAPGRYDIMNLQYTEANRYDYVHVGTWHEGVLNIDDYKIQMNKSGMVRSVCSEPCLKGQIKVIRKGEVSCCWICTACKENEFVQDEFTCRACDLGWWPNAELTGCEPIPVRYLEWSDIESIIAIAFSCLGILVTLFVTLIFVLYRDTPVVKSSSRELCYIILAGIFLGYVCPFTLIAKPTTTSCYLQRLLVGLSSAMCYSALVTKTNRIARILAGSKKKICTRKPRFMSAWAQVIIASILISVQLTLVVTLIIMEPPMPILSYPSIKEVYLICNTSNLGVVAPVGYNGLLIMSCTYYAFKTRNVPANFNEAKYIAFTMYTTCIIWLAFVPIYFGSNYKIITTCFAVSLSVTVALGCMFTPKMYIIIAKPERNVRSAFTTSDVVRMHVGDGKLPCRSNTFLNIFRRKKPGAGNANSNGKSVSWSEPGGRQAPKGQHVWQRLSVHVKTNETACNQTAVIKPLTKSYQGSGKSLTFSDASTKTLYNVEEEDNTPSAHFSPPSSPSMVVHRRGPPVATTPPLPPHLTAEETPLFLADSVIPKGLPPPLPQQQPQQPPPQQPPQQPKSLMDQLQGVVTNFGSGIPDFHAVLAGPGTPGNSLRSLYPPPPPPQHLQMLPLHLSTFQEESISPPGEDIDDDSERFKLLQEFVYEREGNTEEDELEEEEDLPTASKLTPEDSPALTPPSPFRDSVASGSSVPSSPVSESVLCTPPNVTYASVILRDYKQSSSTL

As for `O=C(Nc1ccccc1)[C@]12C[C@H]1/C(=N\O)c1ccccc1O2` [(−)-PHCCC, reference compound], the brain penetration entry in series [1] is listed as “limited brain penetration”. At human mGluR4 (compound at 30 µM), the “effect on the glutamate max (maximal response)” value is “elevation in the glutamate max; also recorded: increases maximal response”.

Consider `Cc1ccc(-n2ncc3c(N4CCCC(C)C4)ncnc32)c(C)c1` (centres unmarked) [Compound 7, 1-(2,4-dimethylphenyl)-4-(3-methylpiperidin-1-yl)-1H-pyrazolo[3,4-d]pyrimidine], for which the “mode of action at mGluR1” value on rat mGluR1 is “full antagonist”. Also, the “selectivity versus mGluR5” value in the series on rat mGluR5 is “selective versus mGluR5”. Also, on human mGluR4, the EC50 is ~5 µM. Besides, the “effect on the glutamate max (maximal response)” value at human mGluR4 (compound at 30 µM) is “no increase in the glutamate max”. Further, the “Fold shift (leftward shift of the glutamate response curve)” value on human mGluR4 (compound at 30 µM, HTS stock of 7) was 27.2(±8.5) fold and 27.2 fold. The “potentiation of an EC20 of glutamate in the HTS campaign” value on human mGluR4 (mGluR4/Gqi5 CHO cells, HTS) is given as “Concentration-dependent potentiation”. The “effect on mGluR4 in the absence of glutamate” value at human mGluR4 (no glutamate) is recorded as “does not activate mGluR4”. In series [2], the parent compound remaining is given as 9%.

`N[C@@H](CCP(=O)(O)O)C(=O)O` [L-AP4, L-(+)-2-amino-4-phosphonobutryic acid]: in series [1], the CNS penetration result is “limited CNS penetration”.
